What was measured:
[1] = Fraction unbound in rhesus monkey plasma at 3 mg/kg, iv; type: ADME, organism-based, Macaca mulatta; design: dose 3 mg/kg, route intravenous
[2] = Fraction unbound in Beagle dog plasma at 3 mg/kg, iv; type: ADME, organism-based, Canis lupus familiaris; design: dose 3 mg/kg, route intravenous
[3] = Fraction unbound in Sprague-Dawley rat plasma at 3 mg/kg, iv; type: ADME, organism-based; design: dose 3 mg/kg, route intravenous
[4] = Lipophilicity, log D of the compound at pH 7.3; type: physicochemical; conditions: buffer
[5] = Oral bioavailability in rhesus monkey at 10 mg/kg; type: ADME, organism-based, Macaca mulatta; conditions: in vivo
[6] = Half life in rhesus monkey at 3 mg/kg, iv; type: ADME, organism-based, Macaca mulatta; design: dose 3 mg/kg, route intravenous; conditions: in vivo
[7] = Half life in Beagle dog at 3 mg/kg, iv; type: ADME, organism-based, Canis lupus familiaris; design: dose 3 mg/kg, route intravenous; conditions: in vivo
[8] = Half life in Sprague-Dawley rat at 3 mg/kg, iv; type: ADME, organism-based; design: dose 3 mg/kg, route intravenous; conditions: in vivo
[9] = Plasma clearance in rhesus monkey at 3 mg/kg, iv; type: ADME, organism-based, Macaca mulatta; design: dose 3 mg/kg, route intravenous
[10] = Plasma clearance in Beagle dog at 3 mg/kg, iv; type: ADME, organism-based, Canis lupus familiaris; design: dose 3 mg/kg, route intravenous
[11] = Plasma clearance in Sprague-Dawley rat at 3 mg/kg, iv; type: ADME, organism-based; design: dose 3 mg/kg, route intravenous
[12] = tested on: Plasma; test: Unbound plasma concentration in acetic acid-induced Sprague-Dawley rat bladder hyperactivity model at 10 mg/kg, iv administered as 1 to 2 hrs infusion; type: ADME, organism-based; design: dose 10 mg/kg, route intravenous; conditions: in vivo
[13] = tested on: Plasma; test: Unbound plasma concentration in acetic acid-induced Sprague-Dawley rat bladder hyperactivity model at 3 mg/kg, iv administered as 1 to 2 hrs infusion; type: ADME, organism-based; design: dose 3 mg/kg, route intravenous; conditions: in vivo
[14] = tested on: Plasma; test: Unbound plasma concentration in acetic acid-induced Sprague-Dawley rat bladder hyperactivity model at 1 mg/kg, iv administered as 1 to 2 hrs infusion; type: ADME, organism-based; design: dose 1 mg/kg, route intravenous; conditions: in vivo
[15] = tested on: Rattus norvegicus; test: Reduction of micturition pressure at 1.2 uM unbound plasma level in acetic acid-induced Sprague-Dawley rat bladder hyperactivity model at 10 mg/kg, iv administered as 1 to 2 hrs infusion relative to vehicle-treated control; type: functional; design: scale not given: the % may be the effect or the level left
[16] = tested on: Rattus norvegicus; test: Reduction of micturition pressure in iv dosed acetic acid-induced Sprague-Dawley rat bladder hyperactivity model administered as 1 to 2 hrs infusion; type: functional, organism-based
[17] = target: Beta-3 adrenergic receptor (Macaca mulatta) (UniProt Q28524); test: Agonist activity at rhesus monkey beta-3 adrenergic receptor expressed in CHO cells assessed as increase in intracellular cAMP accumulation at 10^-10 to 10^-5 M after 30 mins by time-resolved fluorescence assay relative to R-(-)isoproterenol; type: functional, cell-based
Procedure, shortened: (§1)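 CHO cells stably transfected with cloned β3-AR, harvested after 3 days subculture with enzyme-free dissociation, 6000 cells in HBSS with 5 mM HEPES, 0.1% BSA and 0.6 mM IBMX. Ligand at 10⁻¹⁰ to 10⁻⁵ M final, 30 min room temperature with labeled cAMP antibody; LANCE TR-FRET read after 1 h detection, cAMP from standard curve.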

[18] = target: Beta-3 adrenergic receptor (Macaca mulatta, UniProt Q28524); test: Agonist activity at rhesus monkey beta-3 adrenergic receptor expressed in CHO cells assessed as increase in intracellular cAMP accumulation after 30 mins by time-resolved fluorescence assay; type: functional, cell-based; procedure, shortened: as §1
[19] = target: Beta-3 adrenergic receptor (Canis lupus familiaris) (UniProt O02662); test: Agonist activity at dog beta-3 adrenergic receptor expressed in CHO cells assessed as increase in intracellular cAMP accumulation at 10^-10 to 10^-5 M after 30 mins by time-resolved fluorescence assay relative to R-(-)isoproterenol; type: functional, cell-based; procedure, shortened: as §1
[20] = target: Beta-3 adrenergic receptor (Canis lupus familiaris, UniProt O02662); test: Agonist activity at dog beta-3 adrenergic receptor expressed in CHO cells assessed as increase in intracellular cAMP accumulation after 30 mins by time-resolved fluorescence assay; type: functional, cell-based; procedure, shortened: as §1
[21] = target: Beta-3 adrenergic receptor (Rattus norvegicus) (UniProt P26255); test: Agonist activity at rat beta-3 adrenergic receptor expressed in CHO cells assessed as increase in intracellular cAMP accumulation at 10^-10 to 10^-5 M after 30 mins by time-resolved fluorescence assay relative to R-(-)isoproterenol; type: functional, cell-based; procedure, shortened: as §1
[22] = target: Beta-3 adrenergic receptor (Rattus norvegicus, UniProt P26255); test: Agonist activity at rat beta-3 adrenergic receptor expressed in CHO cells assessed as increase in intracellular cAMP accumulation after 30 mins by time-resolved fluorescence assay; type: functional, cell-based; procedure, shortened: as §1
[23] = Intrinsic clearance in monkey liver microsomes; type: ADME, Macaca mulatta, Microsome; conditions: rhesus monkey, read-out: CLH
[24] = Intrinsic clearance in dog liver microsomes; type: ADME, Canis lupus familiaris; conditions: read-out: CLH
[25] = Intrinsic clearance in human liver microsomes; type: ADME; conditions: read-out: CLH
[26] = target: Sodium-dependent serotonin transporter (Homo sapiens, UniProt P31645); test: Inhibition of human SERT expressed in HEK293 cells incubated for 30 mins prior to fluorescent substrate addition measured after 30 mins by fluorescent dye uptake assay; type: cell-based
Procedure, shortened: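 HEK293 stably expressing human SERT, 20000 cells/well plated overnight at 37 °C, then in HBSS with 20 mM HEPES and 0.1% BSA. Compound added from 100× DMSO stock, 30 min at 37 °C, then fluorescent transporter substrate for 30 more min. Fluorescence read at 440/520 nm, normalized to DMSO (0%) and 10 μM fluoxetine (100%), four-parameter fit for IC50.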

[27] = target: Sodium channel protein type 5 subunit alpha (Homo sapiens, UniProt Q14524); test: Inhibition of human NaV1.5
[28] = target: Voltage-dependent L-type calcium channel subunit alpha-1C (Homo sapiens, UniProt Q13936); test: Displacement of [3H]-diltiazem from human CaV1.2
[29] = target: Cytochrome P450 3A4 (Homo sapiens, UniProt P08684); test: Inhibition of CYP3A4 in human liver microsomes assessed as testosterone 6beta-hydroxylation; type: ADME
[30] = target: Cytochrome P450 2D6 (Homo sapiens, UniProt P10635); test: Inhibition of CYP2D6 in human liver microsomes assessed as dextromethorphan O-demethylation; type: ADME
[31] = target: Cytochrome P450 2C9 (Homo sapiens, UniProt P11712); test: Inhibition of CYP2C9 in human liver microsomes assessed as diclofenac alpha'-hydroxylation; type: ADME
[32] = Apparent permeability in MDCK2 cells; type: ADME, cell-based, Canis lupus familiaris, MDCK-II; conditions: dog, MDCK
[33] = Intrinsic clearance in rat liver microsomes; type: ADME; conditions: read-out: CLH
[34] = Fraction unbound in rhesus monkey plasma at 1 mg/kg, iv and 2 mg/kg, po; type: ADME, organism-based, Macaca mulatta
[35] = Fraction unbound in Beagle dog plasma at 1 mg/kg, iv and 2 mg/kg, po; type: ADME, organism-based, Canis lupus familiaris
[36] = Fraction unbound in Sprague-Dawley rat plasma at 1 mg/kg, iv and 2 mg/kg, po; type: ADME, organism-based; conditions: Sprague-Dawley, plasma
[37] = Oral bioavailability in Beagle dog at 2 mg/kg; type: ADME, organism-based, Canis lupus familiaris; conditions: in vivo
[38] = Oral bioavailability in rhesus monkey at 2 mg/kg; type: ADME, organism-based, Macaca mulatta; conditions: in vivo
[39] = Oral bioavailability in Sprague-Dawley rat at 2 mg/kg; type: ADME, organism-based; conditions: in vivo
[40] = Half life in Beagle dog at 1 mg/kg, iv and 2 mg/kg, po; type: ADME, organism-based, Canis lupus familiaris; conditions: in vivo
[41] = Half life in rhesus monkey at 1 mg/kg, iv and 2 mg/kg, po; type: ADME, organism-based, Macaca mulatta; conditions: in vivo
[42] = Half life in Sprague-Dawley rat at 1 mg/kg, iv and 2 mg/kg, po; type: ADME, organism-based; conditions: in vivo
[43] = Plasma clearance in Beagle dog at 1 mg/kg, iv and 2 mg/kg, po; type: ADME, organism-based, Canis lupus familiaris
[44] = Plasma clearance in rhesus monkey at 1 mg/kg, iv and 2 mg/kg, po; type: ADME, organism-based, Macaca mulatta
[45] = Plasma clearance in Sprague-Dawley rat at 1 mg/kg, iv and 2 mg/kg, po; type: ADME, organism-based
[46] = target: Beta-2 adrenergic receptor (Homo sapiens, UniProt P07550); test: Displacement of [125I]-cyanopindolol from recombinant human beta-2 adrenergic receptor expressed in CHO cell membranes after 1 hr by scintillation counting analysis
[47] = target: Beta-1 adrenergic receptor (Homo sapiens, UniProt P08588); test: Displacement of [125I]-cyanopindolol from recombinant human beta-1 adrenergic receptor expressed in CHO cell membranes after 1 hr by scintillation counting analysis
[48] = target: T1, Beta-3 adrenergic receptor (Homo sapiens, UniProt P13945); test: Agonist activity at human beta-3 adrenergic receptor expressed in CHO cells assessed as increase in intracellular cAMP accumulation at 10^-10 to 10^-5 M after 30 mins by time-resolved fluorescence assay relative to R-(-)isoproterenol; type: functional, cell-based; procedure, shortened: as §1
Target sequence in this assay (P13945 whole entry, looked up): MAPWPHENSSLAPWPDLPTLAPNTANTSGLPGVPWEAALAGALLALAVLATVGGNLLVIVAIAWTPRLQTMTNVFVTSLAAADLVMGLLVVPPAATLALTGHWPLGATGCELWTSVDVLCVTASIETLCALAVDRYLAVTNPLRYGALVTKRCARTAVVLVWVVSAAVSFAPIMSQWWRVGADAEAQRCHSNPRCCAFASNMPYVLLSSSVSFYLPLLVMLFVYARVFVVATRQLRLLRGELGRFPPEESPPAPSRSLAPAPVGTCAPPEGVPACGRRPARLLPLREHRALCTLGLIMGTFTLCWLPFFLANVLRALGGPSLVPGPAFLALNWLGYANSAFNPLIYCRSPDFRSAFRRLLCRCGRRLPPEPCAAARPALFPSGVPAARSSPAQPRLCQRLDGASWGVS

[49] = target: T1, Beta-3 adrenergic receptor; test: Agonist activity at human beta-3 adrenergic receptor expressed in CHO cells assessed as increase in intracellular cAMP accumulation after 30 mins by time-resolved fluorescence assay; type: functional, cell-based; procedure, shortened: as §1
Target sequence in this assay (P13945 whole entry): as the sequence (P13945 whole entry, looked up) above

Beta-3 adrenergic receptor (Rattus norvegicus, UniProt P26255), sequence (P26255 whole entry): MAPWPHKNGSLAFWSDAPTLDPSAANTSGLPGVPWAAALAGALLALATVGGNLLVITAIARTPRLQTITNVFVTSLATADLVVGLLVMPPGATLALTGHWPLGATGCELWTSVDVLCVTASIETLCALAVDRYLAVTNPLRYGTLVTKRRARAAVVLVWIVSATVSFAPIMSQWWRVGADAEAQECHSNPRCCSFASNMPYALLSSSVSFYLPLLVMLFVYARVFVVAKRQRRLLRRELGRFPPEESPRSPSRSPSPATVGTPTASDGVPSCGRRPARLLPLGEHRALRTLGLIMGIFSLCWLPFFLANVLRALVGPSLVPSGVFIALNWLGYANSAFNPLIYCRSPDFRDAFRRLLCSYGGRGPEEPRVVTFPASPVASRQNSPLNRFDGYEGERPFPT
Beta-3 adrenergic receptor (Rattus norvegicus), sequence (P26255 whole entry): as above
Cytochrome P450 2C9, sequence (P11712 whole entry): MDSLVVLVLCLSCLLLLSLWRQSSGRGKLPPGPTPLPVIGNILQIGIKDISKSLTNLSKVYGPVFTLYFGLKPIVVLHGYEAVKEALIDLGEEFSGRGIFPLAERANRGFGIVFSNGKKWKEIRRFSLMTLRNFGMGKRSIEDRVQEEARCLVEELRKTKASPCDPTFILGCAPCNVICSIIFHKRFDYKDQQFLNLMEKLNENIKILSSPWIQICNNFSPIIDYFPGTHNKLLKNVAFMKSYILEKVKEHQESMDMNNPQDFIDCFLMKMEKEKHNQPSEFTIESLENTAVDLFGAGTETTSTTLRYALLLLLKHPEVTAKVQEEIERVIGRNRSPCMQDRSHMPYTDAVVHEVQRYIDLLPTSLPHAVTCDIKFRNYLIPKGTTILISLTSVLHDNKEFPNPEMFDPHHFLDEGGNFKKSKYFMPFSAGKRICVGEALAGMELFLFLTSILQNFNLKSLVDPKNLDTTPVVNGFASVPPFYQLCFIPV
Beta-3 adrenergic receptor (Macaca mulatta, UniProt Q28524), sequence (Q28524 whole entry): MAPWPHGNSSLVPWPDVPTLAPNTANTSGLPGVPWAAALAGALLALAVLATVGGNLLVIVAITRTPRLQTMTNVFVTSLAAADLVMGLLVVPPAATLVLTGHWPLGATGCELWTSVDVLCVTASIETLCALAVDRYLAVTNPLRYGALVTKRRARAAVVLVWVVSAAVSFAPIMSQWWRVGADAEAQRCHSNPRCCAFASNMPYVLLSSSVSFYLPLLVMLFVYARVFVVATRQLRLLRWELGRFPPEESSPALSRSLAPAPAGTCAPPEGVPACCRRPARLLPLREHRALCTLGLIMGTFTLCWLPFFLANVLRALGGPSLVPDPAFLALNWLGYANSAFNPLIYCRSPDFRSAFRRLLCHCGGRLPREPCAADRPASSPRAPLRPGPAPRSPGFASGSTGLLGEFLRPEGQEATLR
Beta-3 adrenergic receptor (Macaca mulatta), sequence (Q28524 whole entry): as above
Sodium channel protein type 5 subunit alpha, sequence (Q14524 whole entry): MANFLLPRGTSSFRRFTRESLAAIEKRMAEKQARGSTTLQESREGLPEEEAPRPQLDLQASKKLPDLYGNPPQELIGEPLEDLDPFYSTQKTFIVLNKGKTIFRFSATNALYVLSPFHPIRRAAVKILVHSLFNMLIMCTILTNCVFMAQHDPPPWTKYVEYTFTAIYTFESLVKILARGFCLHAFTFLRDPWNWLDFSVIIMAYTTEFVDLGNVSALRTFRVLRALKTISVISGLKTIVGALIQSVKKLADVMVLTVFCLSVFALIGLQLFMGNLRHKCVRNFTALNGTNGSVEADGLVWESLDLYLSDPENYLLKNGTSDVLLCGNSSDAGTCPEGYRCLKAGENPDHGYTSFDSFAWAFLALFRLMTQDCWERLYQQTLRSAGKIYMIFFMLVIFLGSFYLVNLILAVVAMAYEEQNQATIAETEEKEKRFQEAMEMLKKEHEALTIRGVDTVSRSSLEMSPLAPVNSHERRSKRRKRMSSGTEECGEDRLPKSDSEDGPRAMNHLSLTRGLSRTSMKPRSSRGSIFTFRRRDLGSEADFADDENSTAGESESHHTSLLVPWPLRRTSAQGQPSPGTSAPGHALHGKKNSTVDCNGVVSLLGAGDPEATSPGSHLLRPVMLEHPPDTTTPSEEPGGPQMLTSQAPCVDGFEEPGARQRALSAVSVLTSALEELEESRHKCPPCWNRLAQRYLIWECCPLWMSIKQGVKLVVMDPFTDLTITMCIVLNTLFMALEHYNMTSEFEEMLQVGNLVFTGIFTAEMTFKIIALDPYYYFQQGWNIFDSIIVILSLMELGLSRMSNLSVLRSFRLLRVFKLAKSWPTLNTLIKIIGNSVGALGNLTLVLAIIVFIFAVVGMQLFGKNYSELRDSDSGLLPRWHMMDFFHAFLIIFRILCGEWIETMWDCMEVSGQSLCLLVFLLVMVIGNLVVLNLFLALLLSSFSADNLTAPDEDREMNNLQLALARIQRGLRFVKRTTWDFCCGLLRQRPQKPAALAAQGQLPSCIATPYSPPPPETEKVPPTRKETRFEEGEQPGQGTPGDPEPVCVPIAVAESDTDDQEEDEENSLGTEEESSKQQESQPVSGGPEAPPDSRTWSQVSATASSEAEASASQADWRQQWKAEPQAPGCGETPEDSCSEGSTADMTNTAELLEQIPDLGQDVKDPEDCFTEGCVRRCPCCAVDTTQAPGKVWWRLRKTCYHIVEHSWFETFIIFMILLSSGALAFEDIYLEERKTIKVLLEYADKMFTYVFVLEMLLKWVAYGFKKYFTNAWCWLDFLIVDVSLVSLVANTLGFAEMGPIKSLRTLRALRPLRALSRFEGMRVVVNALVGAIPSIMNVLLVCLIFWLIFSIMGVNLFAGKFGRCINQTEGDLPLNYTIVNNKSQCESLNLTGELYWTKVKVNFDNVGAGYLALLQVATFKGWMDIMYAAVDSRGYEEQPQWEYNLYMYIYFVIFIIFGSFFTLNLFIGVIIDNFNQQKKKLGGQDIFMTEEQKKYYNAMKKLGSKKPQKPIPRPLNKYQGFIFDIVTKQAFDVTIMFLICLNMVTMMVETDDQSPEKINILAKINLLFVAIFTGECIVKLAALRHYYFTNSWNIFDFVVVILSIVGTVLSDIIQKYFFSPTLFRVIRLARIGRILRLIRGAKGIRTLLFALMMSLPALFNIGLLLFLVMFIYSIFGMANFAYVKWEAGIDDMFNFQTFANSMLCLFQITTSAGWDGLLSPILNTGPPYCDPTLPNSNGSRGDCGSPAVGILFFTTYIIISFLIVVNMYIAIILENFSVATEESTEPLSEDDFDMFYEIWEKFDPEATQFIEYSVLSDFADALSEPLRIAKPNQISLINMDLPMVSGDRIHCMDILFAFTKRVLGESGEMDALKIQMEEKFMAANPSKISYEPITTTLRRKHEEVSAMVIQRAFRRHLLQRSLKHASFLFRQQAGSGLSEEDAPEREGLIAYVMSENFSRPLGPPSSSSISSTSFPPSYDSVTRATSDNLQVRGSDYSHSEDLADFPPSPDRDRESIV
Sodium-dependent serotonin transporter, sequence (P31645 whole entry): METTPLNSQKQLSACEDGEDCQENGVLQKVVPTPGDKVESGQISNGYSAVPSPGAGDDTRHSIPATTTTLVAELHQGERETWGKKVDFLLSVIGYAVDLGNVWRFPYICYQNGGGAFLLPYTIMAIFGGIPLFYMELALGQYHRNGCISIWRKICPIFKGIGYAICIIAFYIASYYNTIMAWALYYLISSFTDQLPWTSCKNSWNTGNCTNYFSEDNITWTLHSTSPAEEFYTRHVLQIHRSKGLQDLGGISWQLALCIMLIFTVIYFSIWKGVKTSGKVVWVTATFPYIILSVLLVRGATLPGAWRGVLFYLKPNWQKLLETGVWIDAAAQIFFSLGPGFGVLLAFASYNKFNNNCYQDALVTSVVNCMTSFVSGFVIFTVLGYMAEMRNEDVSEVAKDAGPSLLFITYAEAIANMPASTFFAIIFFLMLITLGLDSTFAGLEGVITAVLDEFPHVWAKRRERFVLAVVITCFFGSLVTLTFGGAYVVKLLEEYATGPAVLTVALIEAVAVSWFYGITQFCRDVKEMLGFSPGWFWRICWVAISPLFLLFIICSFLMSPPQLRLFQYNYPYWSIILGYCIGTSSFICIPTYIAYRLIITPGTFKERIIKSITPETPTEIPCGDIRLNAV
Beta-3 adrenergic receptor (Canis lupus familiaris), sequence (O02662 whole entry): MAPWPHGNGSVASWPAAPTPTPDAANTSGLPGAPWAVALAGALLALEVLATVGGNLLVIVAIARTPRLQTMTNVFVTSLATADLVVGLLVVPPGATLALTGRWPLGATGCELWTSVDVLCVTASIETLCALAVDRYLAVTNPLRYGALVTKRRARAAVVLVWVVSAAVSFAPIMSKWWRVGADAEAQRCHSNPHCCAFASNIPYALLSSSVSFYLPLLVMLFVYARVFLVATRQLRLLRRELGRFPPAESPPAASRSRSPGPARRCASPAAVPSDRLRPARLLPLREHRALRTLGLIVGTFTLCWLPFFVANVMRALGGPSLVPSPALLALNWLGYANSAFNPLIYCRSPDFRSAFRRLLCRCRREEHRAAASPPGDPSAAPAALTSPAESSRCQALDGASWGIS
Beta-3 adrenergic receptor (Canis lupus familiaris, UniProt O02662), sequence (O02662 whole entry): as above

SMILES: O=S(=O)(Nc1ccc(CCNC[C@H](O)c2cccnc2)cc1)c1ccc(-c2nc(-c3ccc(C(F)(F)F)cc3)cs2)cc1
- fraction unbound [1]: 0.02
- fraction unbound [2]: 0.02
- fraction unbound [3]: 0.02
- logD [4]: 4.6
- bioavailability [5]: 4%
- half-life [6]: 9 h
- half-life [7]: 14 h
- half-life [8]: 8 h
- clearance [9]: 1.14 L/h/kg
- clearance [10]: 1.2 L/h/kg
- clearance [11]: 3.72 L/h/kg

SMILES: O=C(Nc1ccc(C[C@@H]2CC[C@H]([C@H](O)c3cccnc3)N2)cc1)[C@@H]1CCc2scnc21
- Cp(f) [12]: 1.17 µM
- Cp(f) [13]: 0.26 µM
- Cp(f) [14]: 0.09 µM
- Activity [15]: 59%
- Activity [16]: Dose-dependent effect
- Activity [17]: 98%
- EC50 [18]: 0.002 µM
- Activity [19]: 82%
- EC50 [20]: 0.005 µM
- Activity [21]: 89%
- EC50 [22]: 0.0276 µM
- logD [4]: 0.9
- CLint scaled [23]: 12.3 L/h/kg
- CLint scaled [24]: < 0.6 L/h/kg
- CLint scaled [25]: < 0.6 L/h/kg
- IC50 [26]: 0.422 µM
- IC50 [27]: > 30 µM
- IC50 [28]: > 30 µM
- IC50 [29]: > 100 µM
- IC50 [30]: 78.8 µM
- IC50 [31]: > 100 µM
- Papp [32]: 130 nm/s
- CLint scaled [33]: < 0.9 L/h/kg
- fraction unbound [34]: 1
- fraction unbound [35]: 0.7
- fraction unbound [36]: 0.19
- bioavailability [37]: 67%
- bioavailability [38]: 8%
- bioavailability [39]: 41%
- half-life [40]: 6 h
- half-life [41]: 2 h
- half-life [42]: 2 h
- clearance [43]: 1.62 L/h/kg
- clearance [44]: 2.16 L/h/kg
- clearance [45]: 1.98 L/h/kg
- IC50 [46]: > 20 µM
- IC50 [47]: > 20 µM
- Activity [48]: 103%
- EC50 [49]: 0.00136 µM

Source: ChEMBL document CHEMBL3124772, “Design, synthesis, and evaluation of conformationally restricted acetanilides as potent and selective β3 adrenergic receptor agonists for the treatment of overactive bladder” (J Med Chem, 2014)
